# Results from ChEMBL document CHEMBL1148605, “Synthesis and preliminary in vitro investigation of bivalent ligands containing homo- and heterodimeric pharmacophores at mu, delta, and kappa opioid receptors” (J Med Chem, 2006).
# Tests used:
# Mu-type opioid receptor [1] = biological target: T1, Mu-type opioid receptor (Homo sapiens, UniProt P35372); assay: Functional activity at human mu opioid receptor expressed in CHO cells by [35S]GTP-gamma-S binding assay; type: cell-based
# Procedure, shortened: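 Human µ receptor stably expressed in CHO cells; membranes at 7.5 µg protein/tube, incubated 60 min at 30 °C with 12 compound concentrations, 3 µM GDP and […] [35S]GTPγS in pH 7.4 Tris/MgCl2/NaCl/EGTA buffer. […] Antagonist mode used 200 nM DAMGO. At least 3 experiments in triplicate.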
# Mu-type opioid receptor [2] = biological target: T1, Mu-type opioid receptor; assay: biochemical; type: cell-based, CHO
# [3] = biological target: Delta-type opioid receptor (Homo sapiens, UniProt P41143); assay: Displacement of [3H]naltrindole from human delta opioid receptor expressed in CHO cells; type: cell-based
# Delta-type opioid receptor, sequence (P41143 whole entry): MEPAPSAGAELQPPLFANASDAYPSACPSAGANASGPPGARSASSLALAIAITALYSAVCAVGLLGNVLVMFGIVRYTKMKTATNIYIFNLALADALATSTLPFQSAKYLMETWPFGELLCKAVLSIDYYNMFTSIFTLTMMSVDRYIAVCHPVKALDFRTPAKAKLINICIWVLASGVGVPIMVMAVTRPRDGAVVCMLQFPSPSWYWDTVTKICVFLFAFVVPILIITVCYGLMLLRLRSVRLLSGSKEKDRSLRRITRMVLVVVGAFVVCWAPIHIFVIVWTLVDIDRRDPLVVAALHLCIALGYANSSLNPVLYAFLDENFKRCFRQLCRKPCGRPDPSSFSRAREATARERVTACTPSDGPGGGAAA
# Procedure, shortened: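 Competition binding on membranes of CHO cells stably expressing human δ receptor, using [3H]naltrindole and 12 compound concentrations. Incubated 3 h at 25 °C in 50 mM Tris-HCl, pH 7.5.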
# [4] = biological target: T2, Kappa-type opioid receptor (Homo sapiens, UniProt P41145); assay: biochemical; type: cell-based, CHO
# T2 sequence (P41145 whole entry): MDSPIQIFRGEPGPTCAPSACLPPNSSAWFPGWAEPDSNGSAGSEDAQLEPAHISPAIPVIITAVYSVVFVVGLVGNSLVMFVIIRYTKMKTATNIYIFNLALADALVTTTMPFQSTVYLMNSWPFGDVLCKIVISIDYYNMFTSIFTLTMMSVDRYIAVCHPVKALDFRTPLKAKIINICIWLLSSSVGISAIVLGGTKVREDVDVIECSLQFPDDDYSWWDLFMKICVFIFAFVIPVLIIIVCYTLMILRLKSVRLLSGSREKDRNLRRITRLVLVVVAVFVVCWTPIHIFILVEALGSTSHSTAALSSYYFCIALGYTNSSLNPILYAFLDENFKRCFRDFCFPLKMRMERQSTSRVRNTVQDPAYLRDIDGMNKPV
# [5] = biological target: T2, Kappa-type opioid receptor; assay: Functional activity at human kappa opioid receptor expressed CHO cells by [35S]GTPgammaS binding assay; type: cell-based
# [6] = biological target: T2, Kappa-type opioid receptor; assay: Activity at human kappa opioid receptor expressed in CHO cells by [35S]GTP-gamma-S binding assay; type: functional, cell-based
# Mu-type opioid receptor [7] = biological target: T1, Mu-type opioid receptor; assay: Activity at human mu opioid receptor expressed in CHO cells by [35S]GTP-gamma-S binding assay; type: functional, cell-based
# [8] = biological target: T2, Kappa-type opioid receptor; assay: Activity at human kappa opioid receptor expressed in CHO cells by [35S]GTPgammaS binding assay at 10 uM; type: functional, cell-based
# Procedure, shortened: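 Membranes from CHO cells stably expressing human κ receptor (15 µg protein/tube), 12 compound concentrations, 60 min at 30 °C in Tris-HCl/MgCl2/NaCl/EGTA buffer pH 7.4 with 3 µM GDP and […] [35S]GTPγS. Filtration count, expressed as % stimulation over basal, giving Emax and EC50. […] At least 3 experiments in triplicate.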
# [9] = Displacement of [3H]naltrindole from human delta opioid receptor expressed in CHO cells
# T1 sequence (P35372 whole entry): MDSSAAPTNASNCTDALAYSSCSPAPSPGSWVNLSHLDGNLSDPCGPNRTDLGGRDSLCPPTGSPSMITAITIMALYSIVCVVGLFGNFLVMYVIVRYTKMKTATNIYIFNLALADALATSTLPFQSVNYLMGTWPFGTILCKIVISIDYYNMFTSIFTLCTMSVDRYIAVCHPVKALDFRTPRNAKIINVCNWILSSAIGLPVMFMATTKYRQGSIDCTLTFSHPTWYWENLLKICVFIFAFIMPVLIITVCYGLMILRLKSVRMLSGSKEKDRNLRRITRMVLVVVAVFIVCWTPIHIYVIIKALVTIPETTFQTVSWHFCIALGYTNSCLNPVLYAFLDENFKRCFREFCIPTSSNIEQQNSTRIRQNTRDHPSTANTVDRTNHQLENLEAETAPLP
Structure (SMILES),Ki (Mu-type opioid receptor [2]) [nM],Ki [3] [nM],Ki [4] [nM],Activity ([5]; filed as agonist),EC50 [6] [nM],Emax [6] [%],EC50 (Mu-type opioid receptor [7]) [nM],Emax (Mu-type opioid receptor [7]) [%],other results
C[C@@H](NC(=O)[C@@H](N)Cc1ccc(O)cc1)C(=O)NCC(=O)N(C)[C@@H](Cc1ccccc1)C(=O)NCCO,,,,,,,,,Activity (Mu-type opioid receptor [1]; filed as agonist): Agonist
O=C(CCCCCCCCC(=O)Oc1ccc2c(c1)[C@]13CCCCC1[C@H](C2)N(CC1CCC1)CC3)Oc1ccc2c(c1)[C@]13CCCCC1[C@H](C2)N(CC1CCC1)CC3 (some centres not stated),130,700,130,,,,,,
"Oc1ccc2c(c1)[C@]13CCCCC1[C@H](C2)N(CC1CCC1)CC3 (single isomer, unassigned; (+))",,> 10000,55,,,,,,
O=C(/C=C/C=C/C(=O)Oc1ccc2c(c1)[C@@]13CCCCC1[C@@H](C2)N(CC1CCC1)CC3)Oc1ccc2c(c1)[C@@]13CCCCC1[C@@H](C2)N(CC1CCC1)CC3 (some centres not stated),2.8,28,0.62,Agonist,17,91,19,96,Activity (Mu-type opioid receptor [1]; filed as agonist): Agonist
O=C(/C=C/C(=O)Nc1ccc2c(c1)[C@@]13CCCCC1[C@@H](C2)N(CC1CCC1)CC3)Nc1ccc2c(c1)[C@@]13CCCCC1[C@@H](C2)N(CC1CCC1)CC3 (some centres not stated),13,160,7.3,,,,,,
CN1CC[C@]23c4c5ccc(OC(=O)CCCCCCCCC(=O)Oc6ccc7c(c6)[C@@]68CCCCC6[C@@H](C7)N(CC6CCC6)CC8)c4O[C@H]2[C@@H](O)C=C[C@H]3[C@H]1C5 (some centres not stated),0.22,3.9,0.11,Agonist,2.3,150,2.5,110,Activity (Mu-type opioid receptor [1]; filed as agonist): Agonist
O=C(/C=C/C(=O)Oc1ccc2c(c1)[C@@]13CCCC[C@H]1[C@@H](C2)N(CC1CCC1)CC3)Oc1ccc2c(c1)[C@@]13CCCC[C@H]1[C@@H](C2)N(CC1CCC1)CC3,,,0.08,,,,,,
O=C(CCCCCCCCC(=O)Nc1ccc2c(c1)[C@@]13CCCCC1[C@@H](C2)N(CC1CCC1)CC3)Nc1ccc2c(c1)[C@@]13CCCCC1[C@@H](C2)N(CC1CCC1)CC3 (some centres not stated),5.7,38,7.5,,,,,,
O=C(CCCCCCCCC(=O)Oc1ccc2c(c1)[C@@]13CCCCC1[C@@H](C2)N(CC1CCC1)CC3)Oc1ccccc1 (some centres not stated),0.44,11,0.3,Agonist,3.8,170,5.1,93,Activity (Mu-type opioid receptor [1]; filed as agonist): Agonist
O=C(CCC(=O)Nc1ccc2c(c1)[C@@]13CCCCC1[C@@H](C2)N(CC1CCC1)CC3)Nc1ccc2c(c1)[C@@]13CCCCC1[C@@H](C2)N(CC1CCC1)CC3 (some centres not stated),3.3,,3.8,,,,,,
Oc1ccc2c(c1)[C@@]13CCCC[C@H]1[C@@H](C2)N(CC1CC1)CC3,,,,,,,,,Activity (Mu-type opioid receptor [1]; filed as partial agonist): Partial agonist
O=C(CCCCCCCCC(=O)Oc1ccc2c(c1)[C@@]13CCCCC1[C@@H](C2)N(CC1CCC1)CC3)Nc1ccc2c(c1)[C@@]13CCCCC1[C@@H](C2)N(CC1CCC1)CC3 (some centres not stated),0.65,12,0.38,,8.8,55,4.4,56,Activity ([5]; filed as partial agonist): Partial agonist; IC50 (Mu-type opioid receptor [7]): 150 nM; Imax (Mu-type opioid receptor [7]): 61%; Imax [8]: 65 µM; Activity (Mu-type opioid receptor [1]; filed as partial agonist): Partial agonist
O=C(CCCCCCCCC(=O)Oc1ccc2c(c1)[C@@]13CCCCC1[C@@H](C2)N(C[C@@H]1CCCO1)CC3)Oc1ccc2c(c1)[C@@]13CCCCC1[C@@H](C2)N(C[C@@H]1CCCO1)CC3 (some centres not stated),0.67,8.3,1.2,Agonist,8.8,140,12,69,IC50 (Mu-type opioid receptor [7]): 360 nM; Imax (Mu-type opioid receptor [7]): 48%
Oc1ccc2c(c1)[C@@]13CCCCC1[C@@H](C2)N(C[C@@H]1CCCO1)CC3 (some centres not stated),0.01,,0.15,,,,,,Ki [9]: 0.27 nM
"O=C(CCCCCCCCC(=O)Oc1ccc2c(c1)[C@]13CCCCC1[C@H](C2)N(CC1CCC1)CC3)Oc1ccc2c(c1)[C@@]13CCCCC1[C@@H](C2)N(CC1CCC1)CC3 (single isomer, unassigned; (+))",2.2,23,1.2,Agonist,7.9,77,,28,IC50 (Mu-type opioid receptor [7]): 460 nM; Imax (Mu-type opioid receptor [7]): 71%
"O=C(CCCCCCCCC(=O)Oc1ccc2c(c1)[C@@]13CCCCC1[C@@H](C2)N(CC1CC1)CC3)Oc1ccc2c(c1)[C@@]13CCCCC1[C@@H](C2)N(CC1CCC1)CC3 (single isomer, unassigned; (-))",0.34,4.4,0.23,Agonist,2.5,110,2.9,41,IC50 (Mu-type opioid receptor [7]): 96 nM; Imax (Mu-type opioid receptor [7]): 64%; Activity (Mu-type opioid receptor [1]; filed as partial agonist): Partial agonist
C#CCN1CC[C@]23CCCCC2[C@H]1Cc1ccc(OC(=O)CCCCCCCCC(=O)Oc2ccc4c(c2)[C@@]25CCCCC2[C@@H](C4)N(CC#C)CC5)cc13 (some centres not stated),14,190,10,,,,,,
O=C(CCC(=O)Oc1ccc2c(c1)[C@@]13CCCCC1[C@@H](C2)N(CC1CCC1)CC3)Oc1ccc2c(c1)[C@@]13CCCCC1[C@@H](C2)N(CC1CCC1)CC3 (some centres not stated),0.16,9.4,0.076,,,,,,
"Oc1ccc2c(c1)[C@]13CCCCC1[C@H](C2)N(CC1CC1)CC3 (single isomer, unassigned; (+))",,13,,,,,,,
Nc1ccc2c(c1)[C@@]13CCCC[C@H]1[C@@H](C2)N(CC1CCC1)CC3,3.7,,1.8,,,,,,
C#CCN1CC[C@]23CCCC[C@H]2[C@H]1Cc1ccc(O)cc13,0.003,,0.003,,,,,,Ki [9]: 0.62 nM
Oc1ccc2c(c1)[C@@]13CCCC[C@H]1[C@@H](C2)N(CC1CCC1)CC3,,,,Agonist,,,,,Imax (Mu-type opioid receptor [7]): 50%; Activity (Mu-type opioid receptor [1]; filed as partial agonist): Partial agonist
O=C(O)CCCCCCCCC(=O)Oc1ccc2c(c1)[C@@]13CCCCC1[C@@H](C2)N(CC1CCC1)CC3 (some centres not stated),0.71,18,0.29,Agonist,2.8,75,3,110,Activity (Mu-type opioid receptor [1]; filed as agonist): Agonist
